Data on 83 variants can be found in the RNAGym collection of RNA variant scans (doi:10.1126/science.aae0568).

The labels stand for the following.
B1: tRNA (parent)
chain: GUUCCGUUGGCGUAAUGGUAACGCGUCUCCCUCCUAAGGAGAAGACUGCGGGUUCGAGUCCCGUACGGAACG

This sample holds only a part of the variants without activity. Where only a bound is given, the exact number is not on record here.

In the data set the parent is B1. The experiment in a line: yeast fitness relative to wild type (ratio to wild type); higher = fitter; tRNA-Arg(CCU), competitive growth, 37 C, YPD. The gist of the method:
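A pool of Saccharomyces cerevisiae strains, each with a tRNA-Arg(CCU) gene variant at the native genomic locus, was competed in YPD at 37°C for 24 hours across six parallel replicates. The variants had been chemically synthesised at a 3% per-site mutation rate over 69 sites, and gene amplicons before and after competition were read by 100-nucleotide paired-end sequencing. Darwinian fitness relative to wild type rested on changes in genotype frequencies. Genotypes required ≥ 100 starting reads, and estimates < 0.5 were set to 0.5.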
Turning to C11A U19A C29A U32A G44U G58A, the yeast fitness was ≤ 0.5.
The figure for C11A G39A C61U C62A is 0.624; for C11A U13G G51A it is ≤ 0.5; for C11A G17A C33U A70C it is ≤ 0.5.
With C11G A14G G23A C46A G68U the figure was ≤ 0.5; with C11A U35A C61U G67A, ≤ 0.5; with C11A U32A A70U, ≤ 0.5.
With C11A U19C C24G C30U C31U C61U G67C the figure was ≤ 0.5; with C11G A20G C33U A37U, ≤ 0.5; with C11A G68A, 0.583.
On to C11G A14U A36U G38C C55U G56C, for which the yeast fitness is ≤ 0.5.
With C11A U28C A43G A65C the figure was ≤ 0.5; with C11A U19G A36G U54C C66U A69C, ≤ 0.5.
The figure for C11G A14U G17A A36G G41A C55G C61A is ≤ 0.5; for C11G A15C G50C it is ≤ 0.5; for C11G A15G C22A U26A A40U C62A it is 0.638.
With C11A U19A C29A U32A G48C C55G the figure was ≤ 0.5; with C11A G18A G67A, ≤ 0.5.
For the variant C11A G17C A43G, the yeast fitness was ≤ 0.5.
On to C11G A15C G17A G18C, for which the yeast fitness is ≤ 0.5.
With C11A G52C the figure was 0.596; with C11A U47C G51C, ≤ 0.5; with C11A C60G A65U, ≤ 0.5.
With C11A G44C C46A U53A G63C the figure was 0.866; with C11G A14U C24A C61A, ≤ 0.5.
The figure for C11A U26A U54A is ≤ 0.5.
Consider C11G A20U C30G C66U, for which the yeast fitness is ≤ 0.5.
The figure for C11G A15U C24G A40G is ≤ 0.5.
The figure for C11A G38A U53A is 0.543.
With C11A G51C C66G the figure was 0.713.
As for C11G A15U C24G A40G C62U, the yeast fitness was ≤ 0.5.
The figure for C11A U26G G44A G52A is 0.55; for C11A U19G A36G C49U U54C A69C it is ≤ 0.5; for C11A U16C it is 0.644.
The figure for C11A U16C G18C A45C A57C is ≤ 0.5; for C11A G17C A21U it is ≤ 0.5.
On to C11G A14C A37C G44C C61G G63C, for which the yeast fitness was ≤ 0.5.
The figure for C11G A20C C24G G58A G67C is ≤ 0.5; for C11G A14C G23C G41C C61A it is ≤ 0.5; for C11G A15C C30U U53A C61G it is ≤ 0.5.
The figure for C11A G38A is 0.579.
The figure for C11A G38C is 0.586; for C11A U26G it is 0.599; for C11A U13C G23C U32G C34A it is ≤ 0.5.
In the case of C11A U32C A65U, the yeast fitness was 0.565.
With C11A U59C C66U A70C the figure was ≤ 0.5; with C11A G41A G67U G68C, 0.567.
The figure for C11G A15G U26G G44A is ≤ 0.5.
With C11G A14C C55G A57U G67A the figure was ≤ 0.5.
As for C11G A14C C24G A36C G68A, the yeast fitness was 0.584.
The figure for C11A G41A C66G is 0.536.
The figure for C11G A15G C22A U26A A40U U54C C62A is ≤ 0.5; for C11G A14C G23C G41C it is 0.531; for C11A U13A it is 0.603.
The figure for C11G A14G A37G G44A is ≤ 0.5.
With C11A U28C C29U C34G A36G, the yeast fitness is ≤ 0.5.
With C11G A15U G38A C46G G56C the figure was ≤ 0.5.
For C11G A14U C34A, the yeast fitness turned out to be 0.528.
With C11G A20C C24U A36C U47A the figure was 0.61.
The figure for C11G A20U C24A G25C A70G is ≤ 0.5.
The figure for C11A G38A U53A G63A G68A is 0.635; for C11G A14G A15U G23C G68C it is ≤ 0.5.
As for C11G A15C A45C, the yeast fitness was ≤ 0.5.
The figure for C11A U16C A21G is ≤ 0.5; for C11A U16C C27G G48C it is ≤ 0.5; for C11A U16C G18C C61A G67A it is ≤ 0.5.
Turning to C11A G67A A70G, the yeast fitness is 0.562.
In the case of C11G A14U G48C, the yeast fitness is 0.58.
The figure for C11A G50C C61A A69G is ≤ 0.5; for C11A U16C G18C A45C A57C G68C it is 0.546; for C11A U13C C27A it is ≤ 0.5.
As to C11A U32A C33U, the yeast fitness turned out to be 0.548.
The figure for C11A G25C C34G C46A A70G is ≤ 0.5; for C11A G18A C46U it is 0.61.
Consider C11A G12A C29U G48A G50A, for which the yeast fitness is ≤ 0.5.
The figure for C11A U19G A36G is 0.521; for C11A U47G it is 0.542; for C11G A14U C34A A57G it is 0.642.
Consider C11A G12A U16A G23C, for which the yeast fitness is ≤ 0.5.
With C11A U59C A69U, the yeast fitness is 0.573.
Turning to C11A G23C U32G C34A, the yeast fitness was ≤ 0.5.
The figure for C11G A15U A21G G38C is 0.604; for C11A G17A C33U it is ≤ 0.5.
